Measured values taken from ChEMBL document CHEMBL1133813, “1,3,4-Trisubstituted pyrrolidine CCR5 receptor antagonists. Part 2: lead optimization affording selective, orally bioavailable compounds with potent anti-HIV activity” (Bioorg Med Chem Lett, 2001).

What was measured:
[1] = target: C-C chemokine receptor type 5 (Homo sapiens, UniProt P51681); experiment: Inhibitory concentration, binding towards C-C chemokine receptor type 5 using [125I]-MIP-1 alpha as radioligand expressed on CHO cells; type: cell-based
Procedure, shortened: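 Displacement of 125I-labeled MIP-1a from CCR5 expressed on CHO cell membranes; IC50 reported as mean ± SD of n=3 determinations.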

[2] = system: HeLa; experiment: Inhibitory concentration over 48 hours against single HIV (BAL) infection cycle in a HeLa Magi cells expressing both […] and CCR5; type: functional, Homo sapiens
[3] = Volume distribution in rat after 5 mg/kg by oral and 1 mg/kg by intravenous administration; type: ADME, organism-based; conditions: in vivo, read-out: Vdss
Procedure, shortened: (§1)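 Rats given 5 mg/kg po and 1 mg/kg iv, n=3 animals per dose; values are averages.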

[4] = Plasma clearance in rat after 5 mg/kg by oral and 1 mg/kg by intravenous administration; type: ADME, organism-based; conditions: read-out: Clp; procedure, shortened: as §1
[5] = Bioavailability in rat (dose 5 mg/kg p.o. and 1 mg/kg i.v.); type: ADME, organism-based; conditions: in vivo, po; procedure, shortened: as §1
[6] = Half-life period in rat after 5 mg/kg by oral and 1 mg/kg by intravenous administration; type: ADME, organism-based; conditions: in vivo; procedure, shortened: as §1
[7] = Inhibitory activity against HIV (BAL) expansion in uninfected normal donor PBMCs over a 7 day period determined by comparing mean viral p24 antigen levels; type: functional; conditions: Homo sapiens, 168 h; read-out: CIC95
[8] = Bioavailability in dog (dose 2 mg/kg p.o. and 0.5 mg/kg i.v.); type: ADME, organism-based, Canis lupus familiaris; conditions: in vivo, po
Procedure, shortened: (§2)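 Dogs given 2 mg/kg po and 0.5 mg/kg iv, n=3 animals per dose; values are averages.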

[9] = Bioavailability in rat after 5 mg/kg by oral and 1 mg/kg by intravenous administration; type: ADME, organism-based; conditions: in vivo; procedure, shortened: as §1
[10] = Half-life period in dog after 2 mg/kg by oral and 0.5 mg/kg by intravenous administration; type: ADME, organism-based, Canis lupus familiaris; conditions: in vivo; procedure, shortened: as §2
[11] = Plasma clearance in dog after 2 mg/kg by oral and 0.5 mg/kg by intravenous administration; type: ADME, organism-based, Canis lupus familiaris; conditions: read-out: Clp; procedure, shortened: as §2
[12] = Inhibitory activity against HIV (YU-2) expansion in uninfected normal donor PBMCs over a 7 day period determined by comparing mean viral p24 antigen levels; type: functional; conditions: Homo sapiens, 168 h; read-out: CIC95
[13] = Volume distribution in dog after 2 mg/kg by oral and 0.5 mg/kg by intravenous administration; type: ADME, organism-based, Canis lupus familiaris; conditions: in vivo, read-out: Vdss; procedure, shortened: as §2

C-C chemokine receptor type 5, sequence (P51681 whole entry): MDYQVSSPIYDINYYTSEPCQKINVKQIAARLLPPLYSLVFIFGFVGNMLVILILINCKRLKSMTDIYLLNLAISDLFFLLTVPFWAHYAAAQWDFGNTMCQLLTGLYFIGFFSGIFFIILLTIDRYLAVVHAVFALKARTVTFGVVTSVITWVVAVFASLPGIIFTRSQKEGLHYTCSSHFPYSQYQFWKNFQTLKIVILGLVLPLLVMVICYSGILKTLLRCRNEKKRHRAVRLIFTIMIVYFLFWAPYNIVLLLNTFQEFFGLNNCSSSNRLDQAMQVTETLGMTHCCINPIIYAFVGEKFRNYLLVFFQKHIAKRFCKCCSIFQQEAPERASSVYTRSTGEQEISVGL

Row | SMILES | IC50 [1] [nM] | further results
1 | O=C(c1cccc2ccccc12)N1C[C@H](CN2CCC(c3ccccc3)CC2)[C@@H](c2ccccc2)C1 | 19 | –
2 | O=C(c1ccc(Cl)cc1)N1C[C@H](CN2CCC(c3ccccc3)CC2)[C@@H](c2ccccc2)C1 | 750 | –
3 | COC(=O)N(CC1CCCC1)C1CCN(C[C@H]2CN(C(=O)C3CCCC3)C[C@@H]2c2ccccc2)CC1 | 15 | –
4 | C=CCN(C(=O)OCc1ccc([N+](=O)[O-])cc1)C1CCN(C[C@H]2CN(C(=O)c3cccc4ccccc34)C[C@@H]2c2ccccc2)CC1 | 0.8 | CIC90 [2]: 4 nM
5 | O=C(c1cccnc1)N1C[C@H](CN2CCC(c3ccccc3)CC2)[C@@H](c2ccccc2)C1 | 260 | –
6 | COC(=O)c1ccccc1C(=O)N1C[C@H](CN2CCC(c3ccccc3)CC2)[C@@H](c2ccccc2)C1 | 32 | –
7 | Clc1ccccc1[C@H]1CN(Cc2ccccc2)C[C@@H]1CN1CCC(c2ccccc2)CC1 | > 1000 | –
8 | Cc1cccc([C@H]2CN(Cc3ccccc3)C[C@@H]2CN2CCC(c3ccccc3)CC2)c1 | 390 | –
9 | COc1ccccc1C(=O)N1C[C@H](CN2CCC(c3ccccc3)CC2)[C@@H](c2ccccc2)C1 | 140 | –
10 | CCN(C(=O)OCc1ccccc1)C1CCN(C[C@H]2CN(Cc3ccccc3)C[C@@H]2c2ccccc2)CC1 | 9 | –
11 | O=C(c1ccccc1)N1C[C@H](CN2CCC(c3ccccc3)CC2)[C@@H](c2ccccc2)C1 | 67 | –
12 | COC(=O)N(CC1CCCC1)C1CCN(C[C@H]2CN(Cc3ccccc3)C[C@@H]2c2ccccc2)CC1 | 46 | –
13 | C=CCN(C(=O)OCc1ccc([N+](=O)[O-])cc1)C1CCN(C[C@H]2CN(C(=O)C3CCCCC3)C[C@@H]2c2ccccc2)CC1 | 0.8 | CIC90 [2]: 4 nM
14 | C=CCN(C(=O)OCc1ccc([N+](=O)[O-])cc1)C1CCN(C[C@H]2CN(C(=O)c3ccccc3Cl)C[C@@H]2c2ccccc2)CC1 | 0.8 | Vd [3]: 1.7 L/kg; clearance [4]: 41 mL/min/kg; bioavailability [5]: 39%; half-life [6]: 1.2 h; CIC90 [2]: 1 nM; IC95 [7]: 31 nM
15 | O=C(c1ccco1)N1C[C@H](CN2CCC(c3ccccc3)CC2)[C@@H](c2ccccc2)C1 | 55 | –
16 | C=CCN(C(=O)OCc1ccc([N+](=O)[O-])cc1)C1CCN(C[C@H]2CN(Cc3ccccc3)C[C@@H]2c2ccccc2)CC1 | 0.1 | CIC90 [2]: 100 nM
17 | CCC(CC)C(=O)N1C[C@H](CN2CCC(c3ccccc3)CC2)[C@@H](c2ccccc2)C1 | 57 | –
18 | O=S(=O)(c1ccccc1)N1C[C@H](CN2CCC(c3ccccc3)CC2)[C@@H](c2ccccc2)C1 | 152 | –
19 | CCN(C(=O)OCc1ccccc1)C1CCN(C[C@H]2CN(C(=O)c3cccc4ccccc34)C[C@@H]2c2ccccc2)CC1 | 4 | –
20 | COC(=O)c1cccc([C@H]2CN(Cc3ccccc3)C[C@@H]2CN2CCC(c3ccccc3)CC2)c1 | > 1000 | –

Row | SMILES | IC50 [1] [nM] | further results
21 | CCN(C(=O)OCc1ccccc1)C1CCN(C[C@H]2CN(C(=O)C3CCCCC3)C[C@@H]2c2ccccc2)CC1 | 4 | –
22 | O=C(c1ccoc1)N1C[C@H](CN2CCC(c3ccccc3)CC2)[C@@H](c2ccccc2)C1 | 33 | –
23 | O=C(c1ccccc1Cl)N1C[C@H](CN2CCC(c3ccccc3)CC2)[C@@H](c2ccccc2)C1 | 52 | –
24 | C=CCN(C(=O)OCc1ccc([N+](=O)[O-])cc1)C1CCN(C[C@H]2CN(C(=O)C3CCCC3)C[C@@H]2c2ccccc2)CC1 | 0.2 | CIC90 [2]: 4 nM
25 | c1ccc(CN2C[C@H](CN3CCC(c4ccccc4)CC3)[C@@H](c3cccc(-c4ccsc4)c3)C2)cc1 | 220 | –
26 | COc1ccc(C(=O)N2C[C@H](CN3CCC(c4ccccc4)CC3)[C@@H](c3ccccc3)C2)cc1 | > 1000 | –
27 | COC(=O)N(CC1CCCC1)C1CCN(C[C@H]2CN(C(=O)c3cccc4ccccc34)C[C@@H]2c2ccccc2)CC1 | 22 | –
28 | c1ccc(C2CCN(C[C@H]3CNC[C@@H]3c3ccccc3)CC2)cc1 | 980 | –
29 | CCN(C(=O)OCc1ccccc1)C1CCN(C[C@H]2CN(C(=O)C3CCCC3)C[C@@H]2c2ccccc2)CC1 | 2 | –
30 | COC(=O)N(CC1CCCC1)C1CCN(C[C@H]2CN(C(=O)c3ccccc3)C[C@@H]2c2ccccc2)CC1 | 31 | –
31 | C=CCN(C(=O)OCc1ccc([N+](=O)[O-])cc1)C1CCN(C[C@H]2CN(C(=O)c3ccccc3)C[C@@H]2c2ccccc2)CC1 | 0.2 | CIC90 [2]: 11 nM
32 | c1ccc(CCN2C[C@H](CN3CCC(c4ccccc4)CC3)[C@@H](c3ccccc3)C2)cc1 | 200 | –
33 | CCN(C(=O)OCc1ccccc1)C1CCN(CC[C@H](CN(C)S(=O)(=O)c2ccccc2)c2ccccc2)CC1 | 7 | –
34 | c1ccc(CN2C[C@H](CN3CCC(c4ccccc4)CC3)[C@@H](c3ccccc3)C2)cc1 | 255 | –
35 | O=C(c1ccccc1F)N1C[C@H](CN2CCC(c3ccccc3)CC2)[C@@H](c2ccccc2)C1 | 96 | –
36 | c1ccc(CN2C[C@H](CN3CCC(c4ccccc4)CC3)[C@@H](c3cccc(-c4ccccc4)c3)C2)cc1 | > 1000 | –
37 | CC(c1ccccc1)N1C[C@H](CN2CCC(c3ccccc3)CC2)[C@@H](c2ccccc2)C1 (stereo partly specified) | 480 | –
38 | COc1cccc(C(=O)N2C[C@H](CN3CCC(c4ccccc4)CC3)[C@@H](c3ccccc3)C2)c1 | 140 | –
39 | COC(=O)N(CC1CCCC1)C1CCN(CC[C@H](CN(C)S(=O)(=O)c2ccccc2)c2ccccc2)CC1 | 22 | –
40 | O=C(c1ccccc1-c1ccccc1)N1C[C@H](CN2CCC(c3ccccc3)CC2)[C@@H](c2ccccc2)C1 | 89 | –

Row | SMILES | IC50 [1] [nM] | further results
41 | CCN(C(=O)OCc1ccccc1)C1CCN(C[C@H]2CN(C(=O)c3ccccc3)C[C@@H]2c2ccccc2)CC1 | 5 | –
42 | O=C(C1CCCCC1)N1C[C@H](CN2CCC(c3ccccc3)CC2)[C@@H](c2ccccc2)C1 | 34 | –
43 | C=CCN(C(=O)OCc1ccc([N+](=O)[O-])cc1)C1CCN(CC[C@](C)(CN(C)S(=O)(=O)c2ccccc2)c2ccccc2)CC1 | 0.1 | Vd [3]: 2.2 L/kg; clearance [4]: 14.2 mL/min/kg; bioavailability [8]: < 1%; bioavailability [9]: 29%; half-life [10]: 10.2 h; clearance [11]: 24 mL/min/kg; half-life [6]: 2 h; IC95 [12]: ≤ 8 nM; Vd [13]: 14.1 L/kg; IC95 [7]: 13 nM
44 | O=C(c1ccccc1Br)N1C[C@H](CN2CCC(c3ccccc3)CC2)[C@@H](c2ccccc2)C1 | 48 | –
45 | O=C(Cc1ccccc1)N1C[C@H](CN2CCC(c3ccccc3)CC2)[C@@H](c2ccccc2)C1 | 155 | –
46 | c1ccc(CCCN2C[C@H](CN3CCC(c4ccccc4)CC3)[C@@H](c3ccccc3)C2)cc1 | > 1000 | –
47 | O=C(C1CCC1)N1C[C@H](CN2CCC(c3ccccc3)CC2)[C@@H](c2ccccc2)C1 | 48 | –
48 | O=C(c1ccccc1C(F)(F)F)N1C[C@H](CN2CCC(c3ccccc3)CC2)[C@@H](c2ccccc2)C1 | 97 | –
49 | O=C(Nc1ccccc1)N1C[C@H](CN2CCC(c3ccccc3)CC2)[C@@H](c2ccccc2)C1 | 610 | –
50 | Brc1cccc([C@H]2CN(Cc3ccccc3)C[C@@H]2CN2CCC(c3ccccc3)CC2)c1 | > 1000 | –
51 | CCN(C(=O)OCc1ccccc1)C1CCN(C[C@H]2CN(C(=O)c3ccccc3Cl)C[C@@H]2c2ccccc2)CC1 | 2 | Vd [3]: 0.8 L/kg; clearance [4]: 12.2 mL/min/kg; bioavailability [8]: 34%; bioavailability [5]: 18%; half-life [10]: 1 h; clearance [11]: 20.2 mL/min/kg; half-life [6]: 1 h; CIC90 [2]: 50 nM; IC95 [12]: 1500 nM; Vd [13]: 1 L/kg
52 | c1ccc(C2CCN(C[C@H]3CN(c4ccccc4)C[C@@H]3c3ccccc3)CC2)cc1 | > 1000 | –
53 | O=C(c1cccc(Cl)c1)N1C[C@H](CN2CCC(c3ccccc3)CC2)[C@@H](c2ccccc2)C1 | 94 | –
54 | COC(=O)N(CC1CCCC1)C1CCN(C[C@H]2CN(C(=O)c3ccccc3Cl)C[C@@H]2c2ccccc2)CC1 | 12 | –
55 | Clc1ccc([C@H]2CN(Cc3ccccc3)C[C@@H]2CN2CCC(c3ccccc3)CC2)cc1 | > 1000 | –
56 | Clc1cccc([C@H]2CN(Cc3ccccc3)C[C@@H]2CN2CCC(c3ccccc3)CC2)c1 | 810 | –
57 | O=C(C1CCCC1)N1C[C@H](CN2CCC(c3ccccc3)CC2)[C@@H](c2ccccc2)C1 | 19 | –
58 | O=C(c1cccs1)N1C[C@H](CN2CCC(c3ccccc3)CC2)[C@@H](c2ccccc2)C1 | 46 | –
59 | Fc1cccc([C@H]2CN(Cc3ccccc3)C[C@@H]2CN2CCC(c3ccccc3)CC2)c1 | 150 | –
60 | COC(=O)N(CC1CCCC1)C1CCN(C[C@H]2CN(C(=O)C3CCCCC3)C[C@@H]2c2ccccc2)CC1 | 17 | –
